{
  "source": "ChEMBL document CHEMBL4138139",
  "about": "“Discovery of VU6005649, a CNS Penetrant mGlu7/8 Receptor PAM Derived from a Series of Pyrazolo[1,5-a]pyrimidines” (ACS Med Chem Lett, 2017)",
  "key": {"[1]": {"target": "Metabotropic glutamate receptor 2 (Rattus norvegicus, UniProt P31421)", "sequence (P31421 whole entry)": "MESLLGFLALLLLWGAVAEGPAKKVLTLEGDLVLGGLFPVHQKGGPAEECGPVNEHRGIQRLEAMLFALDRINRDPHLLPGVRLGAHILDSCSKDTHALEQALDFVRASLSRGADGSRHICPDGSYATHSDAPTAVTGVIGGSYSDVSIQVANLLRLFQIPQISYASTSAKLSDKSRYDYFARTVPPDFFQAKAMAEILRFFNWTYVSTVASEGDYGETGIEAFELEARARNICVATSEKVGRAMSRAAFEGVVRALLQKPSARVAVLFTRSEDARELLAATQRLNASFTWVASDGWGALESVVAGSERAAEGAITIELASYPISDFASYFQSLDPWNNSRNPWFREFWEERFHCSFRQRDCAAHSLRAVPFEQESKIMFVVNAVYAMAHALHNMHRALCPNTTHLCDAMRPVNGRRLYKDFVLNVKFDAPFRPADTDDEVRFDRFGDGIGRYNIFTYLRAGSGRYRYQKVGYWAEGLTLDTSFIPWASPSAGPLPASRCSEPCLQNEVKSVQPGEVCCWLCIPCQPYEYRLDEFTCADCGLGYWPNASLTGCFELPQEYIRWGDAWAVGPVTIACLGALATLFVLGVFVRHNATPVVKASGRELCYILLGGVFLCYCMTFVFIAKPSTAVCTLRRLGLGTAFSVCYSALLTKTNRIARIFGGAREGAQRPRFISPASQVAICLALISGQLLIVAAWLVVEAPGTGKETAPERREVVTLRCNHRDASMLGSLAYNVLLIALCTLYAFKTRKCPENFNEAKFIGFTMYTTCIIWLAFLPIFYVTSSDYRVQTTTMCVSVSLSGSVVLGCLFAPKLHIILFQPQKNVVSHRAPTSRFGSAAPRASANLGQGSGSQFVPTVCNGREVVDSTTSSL", "experiment": "Positive allosteric modulation of rat mGlu2 receptor expressed in HEK cells assessed as increase in glutamate-induced calcium flux incubated for 142 secs followed by glutamate addition measured after 120 secs by Fluo4-AM dye based fluorescence assay", "assay_type": "functional, cell-based"}, "[2]": {"target": "Beta-2 adrenergic receptor (Homo sapiens) (UniProt P07550)", "sequence (P07550 whole entry, looked up)": "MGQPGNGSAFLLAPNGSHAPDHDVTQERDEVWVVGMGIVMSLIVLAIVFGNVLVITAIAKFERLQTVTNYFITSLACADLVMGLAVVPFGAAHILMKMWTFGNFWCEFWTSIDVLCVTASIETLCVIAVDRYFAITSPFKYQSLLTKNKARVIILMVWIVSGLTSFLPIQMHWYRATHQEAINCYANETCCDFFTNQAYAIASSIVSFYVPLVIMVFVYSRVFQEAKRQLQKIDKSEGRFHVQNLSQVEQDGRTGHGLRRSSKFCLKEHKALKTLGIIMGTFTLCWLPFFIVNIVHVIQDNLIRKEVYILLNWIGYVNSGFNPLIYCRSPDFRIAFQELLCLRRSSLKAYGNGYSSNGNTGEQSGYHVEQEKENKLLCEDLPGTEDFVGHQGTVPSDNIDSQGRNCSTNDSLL", "experiment": "Displacement of [3H] CGP-12177 from recombinant human beta2 receptor expressed in CHO cell membranes co-expressing human NBR1 at 10 uM after 60 mins by scintillation counting method relative to control", "method_in_brief": "(§1)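 Single-concentration screen at 10 μM in an outsourced profiling panel of 68 GPCRs, ion channels and transporters. Activity read out as percent inhibition of specific radioligand binding.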"}, "Rattus norvegicus": {"organism": "Rattus norvegicus", "experiment": "Displacement of [3H]-flunitrazepam from Wistar rat brain central GABA-A receptor at 10 uM measured after 60 mins by scintillation counting method relative to control", "method_in_brief": "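Single-concentration screen at 10 μM within a commercial lead-profiling panel of 68 GPCRs, ion channels and transporters. Activity read as percent inhibition of specific radioligand binding to each target.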"}, "Cytochrome P450 1A2": {"target": "T1, Cytochrome P450 1A2 (Homo sapiens, UniProt P05177)", "T1 sequence (P05177 whole entry)": "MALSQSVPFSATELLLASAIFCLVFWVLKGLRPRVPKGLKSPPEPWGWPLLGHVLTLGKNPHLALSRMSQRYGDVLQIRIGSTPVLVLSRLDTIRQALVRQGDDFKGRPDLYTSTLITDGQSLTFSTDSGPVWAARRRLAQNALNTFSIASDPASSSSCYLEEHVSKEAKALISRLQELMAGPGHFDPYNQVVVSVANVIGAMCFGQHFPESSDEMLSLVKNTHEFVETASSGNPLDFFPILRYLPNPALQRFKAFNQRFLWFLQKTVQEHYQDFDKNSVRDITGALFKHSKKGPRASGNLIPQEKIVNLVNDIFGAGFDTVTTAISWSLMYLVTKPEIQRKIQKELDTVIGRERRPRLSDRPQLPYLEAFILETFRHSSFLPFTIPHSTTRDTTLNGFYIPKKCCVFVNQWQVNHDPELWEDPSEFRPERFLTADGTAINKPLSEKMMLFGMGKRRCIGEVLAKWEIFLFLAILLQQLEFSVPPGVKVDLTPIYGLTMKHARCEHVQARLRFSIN", "experiment": "Inhibition of CYP1A2 in human liver microsomes using phenacetin as substrate preincubated for 15 mins followed by NADPH addition measured after 8 mins by LC-MS/MS analysis", "assay_type": "ADME"}, "Cytochrome P450 3A4": {"target": "Cytochrome P450 3A4 (Homo sapiens, UniProt P08684)", "sequence (P08684 whole entry)": "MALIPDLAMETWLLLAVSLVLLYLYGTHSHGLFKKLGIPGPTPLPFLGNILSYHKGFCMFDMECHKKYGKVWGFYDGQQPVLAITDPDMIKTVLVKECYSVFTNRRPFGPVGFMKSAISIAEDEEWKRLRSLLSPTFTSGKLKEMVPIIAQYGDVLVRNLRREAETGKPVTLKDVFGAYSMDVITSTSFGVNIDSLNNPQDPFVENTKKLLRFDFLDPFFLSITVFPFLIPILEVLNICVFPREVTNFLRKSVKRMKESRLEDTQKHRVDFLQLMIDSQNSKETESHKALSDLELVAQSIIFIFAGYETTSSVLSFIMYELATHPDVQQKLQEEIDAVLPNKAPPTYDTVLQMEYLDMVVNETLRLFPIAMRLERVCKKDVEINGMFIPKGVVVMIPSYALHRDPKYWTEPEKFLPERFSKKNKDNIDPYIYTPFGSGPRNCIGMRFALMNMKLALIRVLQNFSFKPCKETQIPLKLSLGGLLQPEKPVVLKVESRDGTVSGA", "experiment": "Inhibition of CYP3A4 in human liver microsomes using midazolam as substrate preincubated for 15 mins followed by NADPH addition measured after 8 mins by LC-MS/MS analysis", "assay_type": "ADME"}, "[3]": {"target": "L-type calcium channel, benzothiazepine site (Rattus norvegicus, UniProt P22002+P27732+Q02485)", "experiment": "Inhibition of rat L-type calcium channel benzothiazepine site at 10 uM relative to control", "assay_type": "protein assay"}, "[4]": {"target": "Metabotropic glutamate receptor 6 (Homo sapiens, UniProt O15303)", "sequence (O15303 whole entry)": "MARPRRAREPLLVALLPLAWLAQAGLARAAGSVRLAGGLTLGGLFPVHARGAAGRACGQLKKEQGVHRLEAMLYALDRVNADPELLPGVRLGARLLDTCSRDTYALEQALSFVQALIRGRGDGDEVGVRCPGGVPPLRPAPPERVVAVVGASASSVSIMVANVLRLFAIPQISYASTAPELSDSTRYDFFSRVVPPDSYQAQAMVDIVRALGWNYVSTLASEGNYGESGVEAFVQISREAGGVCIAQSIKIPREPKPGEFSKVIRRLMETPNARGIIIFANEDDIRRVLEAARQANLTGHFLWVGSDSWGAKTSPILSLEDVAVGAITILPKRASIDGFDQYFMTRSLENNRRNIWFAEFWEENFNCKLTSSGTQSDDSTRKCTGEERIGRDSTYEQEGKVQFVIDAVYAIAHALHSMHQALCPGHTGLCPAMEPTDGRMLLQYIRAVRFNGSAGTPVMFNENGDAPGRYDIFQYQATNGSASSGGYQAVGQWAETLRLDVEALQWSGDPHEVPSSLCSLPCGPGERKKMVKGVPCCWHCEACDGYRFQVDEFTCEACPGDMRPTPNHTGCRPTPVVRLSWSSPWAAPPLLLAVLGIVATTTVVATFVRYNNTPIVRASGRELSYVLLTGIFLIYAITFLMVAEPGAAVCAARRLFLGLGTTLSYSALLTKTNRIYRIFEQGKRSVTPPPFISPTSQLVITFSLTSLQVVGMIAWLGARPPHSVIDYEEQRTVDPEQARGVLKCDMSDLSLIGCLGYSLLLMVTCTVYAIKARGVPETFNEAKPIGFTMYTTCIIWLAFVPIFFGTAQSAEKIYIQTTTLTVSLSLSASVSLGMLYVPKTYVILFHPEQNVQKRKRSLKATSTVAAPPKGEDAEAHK", "experiment": "Negative allosteric modulation of human mGlu6 receptor expressed in HEK cells harboring GIRK channel assessed as decrease in glutamate-induced thallium flux incubated for 142 secs followed by glutamate addition measured after 120 secs by Fluo4-AM dye based fluorescence assay", "assay_type": "functional, cell-based"}, "[5]": {"target": "Adenosine receptor A3 (Homo sapiens) (UniProt P0DMS8)", "sequence (P0DMS8 whole entry)": "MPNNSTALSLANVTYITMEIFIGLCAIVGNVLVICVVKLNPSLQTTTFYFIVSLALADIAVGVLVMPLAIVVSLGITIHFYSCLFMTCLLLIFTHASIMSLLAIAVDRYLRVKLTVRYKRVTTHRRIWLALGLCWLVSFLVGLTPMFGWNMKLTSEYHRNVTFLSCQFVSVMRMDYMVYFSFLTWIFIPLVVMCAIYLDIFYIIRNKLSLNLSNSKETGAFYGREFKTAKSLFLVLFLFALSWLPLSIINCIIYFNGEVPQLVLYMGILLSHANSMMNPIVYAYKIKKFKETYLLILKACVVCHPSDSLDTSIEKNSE", "experiment": "Displacement of [125I] AB-MECA from full length human recombinant A3 receptor expressed in CHOK1 cell membranes at 10 uM after 60 mins by scintillation counting method relative to control", "method_in_brief": "as §1"}, "Mus musculus": {"organism": "Mus musculus", "experiment": "Displacement of [3H] PDBu from phorbol ester receptor in ICR mouse brain membranes at 10 uM after 60 mins by scintillation counting method relative to control", "assay_type": "cell membranes", "settings": "Membrane", "method_in_brief": "as §1"}, "[6]": {"target": "Metabotropic glutamate receptor 5 (Rattus norvegicus, UniProt P31424)", "sequence (P31424 whole entry)": "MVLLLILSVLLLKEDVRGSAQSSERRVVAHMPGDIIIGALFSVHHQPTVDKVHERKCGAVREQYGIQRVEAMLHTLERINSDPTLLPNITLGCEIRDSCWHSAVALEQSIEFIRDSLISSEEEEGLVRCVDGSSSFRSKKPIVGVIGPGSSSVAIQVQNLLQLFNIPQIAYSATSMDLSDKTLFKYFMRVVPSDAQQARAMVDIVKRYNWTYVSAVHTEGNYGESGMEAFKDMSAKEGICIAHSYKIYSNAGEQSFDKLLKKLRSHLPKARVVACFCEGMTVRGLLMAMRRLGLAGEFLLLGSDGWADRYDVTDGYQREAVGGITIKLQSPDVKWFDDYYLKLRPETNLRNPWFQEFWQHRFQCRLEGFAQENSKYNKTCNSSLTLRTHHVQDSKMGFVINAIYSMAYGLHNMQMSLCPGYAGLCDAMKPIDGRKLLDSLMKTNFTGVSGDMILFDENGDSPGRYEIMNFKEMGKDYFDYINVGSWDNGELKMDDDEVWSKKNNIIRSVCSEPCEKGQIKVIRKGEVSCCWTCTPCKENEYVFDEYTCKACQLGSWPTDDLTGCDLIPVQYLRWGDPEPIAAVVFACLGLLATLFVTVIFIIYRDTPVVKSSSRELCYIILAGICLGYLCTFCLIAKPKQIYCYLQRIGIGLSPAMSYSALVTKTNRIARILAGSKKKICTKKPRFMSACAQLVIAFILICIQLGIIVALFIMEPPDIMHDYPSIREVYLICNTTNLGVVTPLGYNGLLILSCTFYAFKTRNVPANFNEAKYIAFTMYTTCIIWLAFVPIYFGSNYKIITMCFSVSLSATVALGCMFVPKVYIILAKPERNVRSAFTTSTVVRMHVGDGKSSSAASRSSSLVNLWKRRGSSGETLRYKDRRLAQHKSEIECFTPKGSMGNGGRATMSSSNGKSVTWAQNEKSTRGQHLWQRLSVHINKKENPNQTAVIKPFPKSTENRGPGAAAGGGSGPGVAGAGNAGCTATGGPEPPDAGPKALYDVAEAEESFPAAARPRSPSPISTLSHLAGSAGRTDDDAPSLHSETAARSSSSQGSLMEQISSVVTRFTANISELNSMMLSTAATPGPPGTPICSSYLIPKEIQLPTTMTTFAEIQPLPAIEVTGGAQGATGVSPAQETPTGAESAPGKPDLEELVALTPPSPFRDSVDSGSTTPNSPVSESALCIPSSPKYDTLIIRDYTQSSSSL", "experiment": "Negative allosteric modulation of rat mGlu5 receptor expressed in HEK cells assessed as decrease in glutamate-induced thallium flux incubated for 142 secs followed by glutamate addition measured after 120 secs by Fluo4-AM dye based fluorescence assay", "assay_type": "functional, cell-based"}},
  "data": [
    {"smiles": "COc1ccc(-c2c(C)nn3c(C(F)(F)F)cc(C)nc23)c(F)c1F", "values": [
      {"measurement": "EC50", "setting": "[1]", "value": "> 10", "unit": "µM"},
      {"measurement": "inhibition", "setting": "[2]", "value": "< 50", "unit": "%"},
      {"measurement": "inhibition", "setting": "Rattus norvegicus", "value": "< 50", "unit": "%"},
      {"measurement": "IC50", "setting": "Cytochrome P450 1A2", "value": 3.08, "unit": "µM"},
      {"measurement": "IC50", "setting": "Cytochrome P450 3A4", "value": "> 30", "unit": "µM"},
      {"measurement": "inhibition at 10 µM", "setting": "[3]", "value": "< 50", "unit": "%"},
      {"measurement": "IC50", "setting": "[4]", "value": "> 10", "unit": "µM"},
      {"measurement": "inhibition", "setting": "[5]", "value": "< 50", "unit": "%"},
      {"measurement": "inhibition", "setting": "Mus musculus", "value": "< 50", "unit": "%"},
      {"measurement": "IC50", "setting": "[6]", "value": "> 10", "unit": "µM"}
    ]}
  ]
}
